Rows were chosen to be rich in hits. Some 2.1% of all compounds tested hit in one or more screens of this group.
CCR6 antag = antagonists of human CCR6 receptor; actives 0.49% (n = 340,000); inhibition, % at 20 µM; CHO-K1 CCR6 PathHunter beta-arrestin, luminescence, CCL20-stimulated; AID 493098; P51684;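 active means compounds whose inhibition of the agonist-driven luminescence signal at 20 µM reaches about 50%, limit read from the data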;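 further: cells stimulated with CCL20 at 14 nM final; plate controls were DMSO with CCL20 for no effect and DMSO without agonist for full effect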
Target sequence (P51684 whole entry, looked up): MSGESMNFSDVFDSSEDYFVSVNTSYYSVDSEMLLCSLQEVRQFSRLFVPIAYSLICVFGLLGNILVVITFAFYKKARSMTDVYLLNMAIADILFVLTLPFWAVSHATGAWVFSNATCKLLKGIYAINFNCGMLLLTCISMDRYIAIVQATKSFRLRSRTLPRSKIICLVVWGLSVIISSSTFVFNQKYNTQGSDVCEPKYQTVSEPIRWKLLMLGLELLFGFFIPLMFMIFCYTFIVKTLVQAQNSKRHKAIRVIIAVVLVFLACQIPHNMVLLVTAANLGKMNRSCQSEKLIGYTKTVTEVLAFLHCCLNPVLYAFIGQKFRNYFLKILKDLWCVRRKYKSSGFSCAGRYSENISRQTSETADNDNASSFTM
APJ ag = APJ receptor agonism | CHO-K1 APJ PathHunter beta-arrestin, luminescence; 0% DMSO wells, 100% apelin | activation, % at 20 µM | actives 0.11% (n = 330,000) | AID 2520;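 active means activation more than six SD over the plate average, tested at 20 µM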;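 further: 0% = DMSO alone and 100% = apelin-13 at 10 nM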
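Material: CHO-K1 APJ beta-arrestin complementation cell line; Input: cell density 1000 per well; Incubation: compound stimulation 90 min at 25 °C, detection 60 min; Signal: luminescence from split beta-galactosidase complementation, Galacton Star/Emerald II substrate; Controls: DMSO-only wells as negative, 10 nM Apelin-13 as positive control.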
CXCR6 inh = inhibitors of human CXCR6 receptor. O00574. CHO-K1 PathHunter CXCR6 beta-arrestin, luminescence. inhibition, % at 20 µM. actives 0.36% (n = 360,000). AID 602244; in the data active means inhibition above about 34%, passing the limit was not always enough;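 further: antagonist mode with CXCL16 agonist at 10 nM final; 0% = 10 nM CXCL16 with DMSO and 100% = unstimulated wells without agonist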
APJ antagonist = APJ receptor antagonism. CHO-K1 APJ beta-arrestin complementation, luminescence. inhibition, % at 20 µM. actives 0.32% (n = 330,000). AID 2521;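 active means inhibition above about 40% at 20 µM, limit read from the data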;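 further: cells challenged with 10 nM apelin-13 agonist together with compound; plate controls were apelin-13 plus DMSO wells for no effect and DMSO wells lacking apelin-13 for full effect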
m5-HT2A agonist = agonists of mouse serotonin 5-HT2A receptor (HTR2A); P35363; CHO-K1 mHTR2A beta-arrestin complementation, luminescence; percent of 30 µM serotonin response; activation, % at 7.6 µM; actives 0.66% (n = 360,000);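 active means activation above a run cutoff, the mean activation of all tested compounds plus 3 SD, cut at about 14% in these data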;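 further: 0% = plate median of compound wells and 100% = 30 µM serotonin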
EBI2 block = antagonists of human EBI2 receptor; P32249; EBI2 beta-arrestin recruitment, luminescence, 7a,25-OHC stimulated; inhibition, % at 5 µM; actives 0.81% (n = 360,000); in the data active means inhibition above about 38%;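 further: enzyme fragment complementation signal reports receptor beta-arrestin coupling in cells; 0% = agonist plus DMSO wells and 100% = wells without agonist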
An asterisk follows results filed as active; x = not tested or not shown.

SMILES	CCR6 antag	APJ ag	CXCR6 inh	APJ antagonist	m5-HT2A agonist	EBI2 block
S=C(NCc1ccccn1)NN=Cc1ccccn1	61*	x	34	x	-28	-18
CC(C)(C)c1cc(C(=O)NCC(=O)OCC(=O)c2cccc([N+](=O)[O-])c2)cc(C(C)(C)C)c1	57*	-8	34	35	0	-4
CCOC(=O)C1CCCN(C(=O)c2cc3cc(F)ccc3[nH]2)C1 (stereo unspecified)	19	-3	-16	13	4	0
O=C(c1ccc(CSc2nc3ccncc3[nH]2)cc1)N1CCCCCC1	1	-2	-3	-19	3	-14
Cc1[nH]c2ccccc2c1/C=N/Nc1ccc([N+](=O)[O-])cc1S(=O)(=O)Nc1ccc(Cl)cc1	57*	0	42*	-12	1	37
Clc1ccc(CSc2nccn2Cc2ccccc2)cc1	26	-8	-10	-10	-3	77*
O=C(NC(=S)Nc1ccc(-c2ccc(CO)o2)cc1)c1cccs1	46	-7	16	51*	0	7
C#CCOCCOCCOCCNc1nc(N2CCN(C(=O)CCCCCCCCCCNC(=O)[C@H]([C@@H](C)CC)n3cc(CCCCN=C(N)N)nn3)CC2)nc(N2CCN(C(=O)CCCCCCCCCCNC(=O)[C@H](CO)n3cc(CCCCCN)nn3)CC2)n1	-27	3	61*	14	2	-1
Cc1ccc(-c2[nH]n3c(=O)c4c(nc3c2C)CCCC4)cc1	-4	-2	3	13	10	0
COc1ccc(-c2nc3c4c(ncn3n2)-c2ccccc2CC42CCCC2)cc1	9	-1	10	-12	0	3
CCC(=O)OCOc1ccc(/C=C2/CCC(CN(C)C)C2=O)cc1 (stereo unspecified)	90*	x	82*	x	3	19
C=C(C)C(=O)NNc1ccccc1	13	-1	-6	-5	1	3
COc1ccccc1CN(CC(=O)NCc1ccco1)C(=O)CNS(=O)(=O)c1ccccc1	61*	-4	-5	8	0	3
CCNc1c(N)c(=O)oc2ccccc12	16	-4	-9	19	4	3
O=Nc1c(-c2c(O)[nH]c3cc(Br)ccc23)[nH]c2ccccc12	75*	-2	61*	36	-5	26
CN(Cc1cccc(F)c1)C(=O)CSc1nnc(C2CC2)n1C1CC1	6	-4	-2	15	4	-1
O=C1c2ccccc2C(=O)N1OS(=O)(=O)c1ccc(F)cc1	70*	x	58*	x	-5	-6
COc1ccc(-c2cc(C(=O)NC(C)c3ccccn3)c3ccccc3n2)cc1OC (stereo unspecified)	6	-1	12	21	20*	5
COc1cccc(NC(=O)NCCc2ccc(Cl)cc2)c1	-2	-3	-1	-16	-3	11
CC(C)C[C@@H](CN1CCCC1CN1C(=S)NC[C@@H]1Cc1ccc(O)cc1)N1C[C@H](Cc2ccc(O)cc2)N(CC2CCCCCC2)C1=S (stereo partly specified)	1	x	4	x	-1	30
O=C1NC(=O)/C(=C\c2ccccc2Oc2ccc(F)c(F)c2)S1	-10	2	0	-10	-4	-6
Cc1ccc(Cl)c2c1=NC(=O)C=2c1[nH]c(=S)[nH]c1O	45	-8	17	41*	-3	-6
COc1ccc2nc(SCC(=O)NCc3ccccc3)[nH]c2c1	14	-4	-7	19	0	5
Cc1ccc2nc(/C(C#N)=C\c3ccc(N4CCOCC4)o3)[nH]c2c1	21	0	14	9	0	6
FC(F)(F)c1cccc(NC(=S)N2CCN(c3cccc(C(F)(F)F)c3)CC2)c1	-4	1	7	-5	15*	-1
SMILES	CCR6 antag	APJ ag	CXCR6 inh	APJ antagonist	m5-HT2A agonist	EBI2 block
CNC(=O)CN1C(=O)c2cccc3cccc1c23	-3	-3	-9	-5	2	-13
CCOC(=O)N1CCN(S(=O)(=O)c2ccc(C(=O)NNc3nc4c(C)cc(C)cc4s3)cc2)CC1	5	1	-2	-13	-3	-7
CC/C(=C\C1CCCCC1)C(NP(=O)(c1ccccc1)c1ccccc1)c1ccccc1 (stereo unspecified)	35	-2	44*	21	4	-22
CC[C@@]1(C(=O)OC)N[C@H](CN(C)C(=O)C2CCCCC2)[C@@H]2C(=O)N(Cc3ccccc3)C(=O)[C@@H]21	-2	-2	-3	4	5	-7
O=C(NCCc1ccc(F)cc1)c1ccc([N+](=O)[O-])cc1	9	-4	-14	-2	1	0
COc1ccc(/C=c2\sc3nc(=O)c(C)nn3c2=O)c(OC)c1	83*	-3	1	4	1	-6
COc1ccc(NC(=O)C2CCCNC2=O)cc1 (stereo unspecified)	-1	-1	3	-3	6	-9
O=C(CN1CCN(c2ccccn2)CC1)Nc1ccccc1	-6	-1	4	2	10	-3
O=S1(=O)C=C(Sc2nc3cc(Cl)ccc3o2)c2ccccc21	74*	-6	56*	24	-3	14
O=C(CSC1=Nc2ccccc2C2CC=NN12)Nc1ccc2c(c1)OCO2 (stereo unspecified)	54*	x	29	x	-3	5
CCOC(=O)N1CCN(S(=O)(=O)c2ccc(C(=O)NNc3nc4cc(C)cc(C)c4s3)cc2)CC1	4	-1	-8	7	23*	-5
Cc1cc(NC(=O)Nc2cccc(C(F)(F)F)c2)n(C)n1	10	0	-5	-2	1	6
O=C1C=CC(=O)N1c1ccccc1N1C(=O)C=CC1=O	108*	x	72*	x	7	25
CCCCN(C)CCCNC(=O)Cn1cc2c(n1)-c1c(oc(C(=O)N3CCCC3)c1C)CC2	x	x	2	x	1	-7
CCOc1ccc(NCC(=O)c2ccc(C)cc2)cc1	68*	-2	51*	6	6	-6
O=[N+]([O-])c1ccccc1N/N=C/c1ccccc1	27	-3	11	12	8	0
COCCc1ncc(CN2CCCCC2C(=O)Nc2ccc(Oc3ccccc3)nc2)cn1 (stereo unspecified)	-8	7	2	5	0	19
COc1cc2c(cc1OC)C(c1ccc(-c3ccccc3Cl)o1)=NCC2	4	-1	0	9	-7	49*
O=C(CCN1N=C(c2ccccc2)CCC1=O)NC1CCCCC1	x	x	0	x	0	3
CNc1ccc(N=Nc2cccc3ncccc23)cc1	61*	x	41*	x	-6	34

Screening results deposited in PubChem BioAssay by several laboratories.
